# Experimental data gathered from unrelated publications.
# Protocols differ between the studies behind these lines.
SMILES,cell line,test,conditions,IC50 [µM]
COc1cc(/C=C/C(=O)/C=C(O)/C=C/c2ccc[nH]2)ccc1O,CHO-K1,"cell growth or viability, SRB",72 h,49
O=C(O)Cc1ccccc1Nc1c(Cl)cccc1Cl,RAW264.7,"TNF-α release, inhibitor",LPS-stimulated,21.3
O=[N+]([O-])c1ccc(-c2nc3cnccn3c2NC2CCCCC2)cc1,Vero,"cell growth or viability, MTT",48 h,64
CCOc1ccc(-c2nc3ccccc3n2Cc2ccccc2)cc1,human Rhabdomyosarcoma cell,"cell growth or viability, MTT",,48.6
CCN(CC)C(=O)c1ncn2c(=O)n(C)nnc12,D54,"cell growth or viability, resazurin",7 days,13
O=C(/C=C(/C=C/c1cccnc1)NCCCO)/C=C/c1cccnc1,CHO-K1,"cell growth or viability, SRB",72 h,> 75
COc1ccccc1/C=C/CNCC(O)COc1ccc2[nH]c3ccccc3c2c1 (stereo not drawn),NCI-H1299,"cell growth or viability, CCK-8",72 h,6.1
Nc1ccccc1-c1nc2ccccn2c1N,Vero,"cell growth or viability, MTT",48 h,74
Clc1ccc(-c2nc3ccccc3n2Cc2ccccc2)cc1,human Rhabdomyosarcoma cell,"cell growth or viability, MTT",,31.7
CC(C)C[C@H](NC(=O)[C@H](Cc1ccccc1)NC(=O)c1cnccn1)B(O)O,SNU-840,"cell growth or viability, ATP luminescence",,0.0081
COc1ccccc1/C=C/CNCC(O)COc1cccc2[nH]c3ccccc3c12 (stereo not drawn),NCI-H1299,"cell growth or viability, CCK-8",72 h,7.2
O=C1C=C(/C=C/c2cccnc2)N(CCCO)C(c2cccnc2)C1 (stereo not drawn),CHO-K1,"cell growth or viability, MTT",72 h,> 75
COc1ccccc1CCCNCC(O)COc1cccc2[nH]c3ccccc3c12 (stereo not drawn),NCI-H1299,"cell growth or viability, CCK-8",72 h,7.2
O=C(Nc1nnc(-c2cc3ccccc3[nH]2)s1)c1cc2c([nH]c3ccccc32)c(-c2ccc(Cl)cc2)n1,HL-60,"cell growth or viability, MTT",72 h,9.31
COc1ccc2c(c1)NC(=O)CN2c1nc(C)nc2c1CCC2,M14,cell growth or viability,72 h,0.0014
Cc1ccc2nc(-c3ccc(F)cc3)n(Cc3ccccc3)c2c1,human Rhabdomyosarcoma cell,"cell growth or viability, MTT",,35.1
COc1cccc2c1C(=O)c1c(O)c3c(c(O)c1C2=O)C[C@@](O)(C(=O)CO)C[C@@H]3O[C@H]1C[C@H](N)[C@H](O)[C@H](C)O1,CHO-K1,"cell growth or viability, SRB",72 h,6.2
COc1ccccc1OCCN(C)CC(O)COc1cccc2[nH]c3ccccc3c12 (stereo not drawn),NCI-H1299,"cell growth or viability, CCK-8",72 h,39.5
COc1cc(/C=C/c2cc(/C=C/c3ccncc3)[nH]n2)ccc1O,CHO-K1,"cell growth or viability, SRB",72 h,41.8
COc1cc(N2CCC(N3CCN(C)CC3)CC2)ccc1Nc1ncc(Cl)c(Nc2ccccc2S(=O)(=O)C(C)C)n1,Rh30,cell growth or viability,72 h,0.3
O=C(/C=C(O)/C=C/c1c[nH]c2ccccc12)/C=C/c1c[nH]c2ccccc12,CHO-K1,"cell growth or viability, MTT",72 h,7.9
COc1cc(/C=C/C(=O)/C=C(O)/C=C/c2c[nH]c3ccccc23)ccc1O,CHO-K1,"cell growth or viability, MTT",72 h,26.4
COc1cc(Nc2nccc(-c3cnn4nc(OC)ccc34)n2)cc(C(F)(F)F)c1,MKN-45,"cell growth or viability, ATP luminescence",,1.4
CSc1ccc(-c2nc3ccc(C)cc3n2Cc2ccccc2)cc1,human Rhabdomyosarcoma cell,"cell growth or viability, MTT",,31.7
Nc1ccc(-c2nc3cnccn3c2N)cc1,Vero,"cell growth or viability, MTT",48 h,96
C=CCn1c(-c2ccc([N+](=O)[O-])cc2)nc2ccc(C)cc21,human Rhabdomyosarcoma cell,"cell growth or viability, MTT",,86
O=C(/C=C(/C=C/c1cccnc1)NC1CCCCC1)/C=C/c1cccnc1,CHO-K1,"cell growth or viability, SRB",72 h,20.4
Cn1nnc2c(C(N)=O)ncn2c1=O,D54,"cell growth or viability, resazurin",7 days,12
COc1ccc(-c2nc3ccccc3[nH]2)cc1O,human Rhabdomyosarcoma cell,"cell growth or viability, MTT",48 h,53.1
COCCCN1C(/C=C/c2cccnc2)=CC(=O)CC1c1cccnc1 (stereo not drawn),CHO-K1,"cell growth or viability, MTT",72 h,> 75
O=C(Cn1ccnc1[N+](=O)[O-])NCc1ccccc1,RAW264.7,"cell growth or viability, MTT",,> 240
Brc1ccc(Nc2nc(NCCc3ccccc3)nc(NCCc3ccccc3)n2)cc1,SK-BR-3,"cell growth or viability, SRB",72 h,25.3
O=C(/C=C(O)/C=C/c1cccs1)/C=C/c1c[nH]c2ccccc12,CHO-K1,"cell growth or viability, SRB",72 h,11.1
Cc1ccc2nc(-c3ccc([N+](=O)[O-])cc3)n(Cc3ccccc3)c2c1,human Rhabdomyosarcoma cell,"cell growth or viability, MTT",,8.45
COc1cc(/C=C/C(=O)/C=C(O)/C=C/c2ccnc3ccccc23)ccc1O,CHO-K1,"cell growth or viability, MTT",72 h,22.3
C[C@@H](Oc1cc(-c2cnn(C3CCNCC3)c2)cnc1N)c1c(Cl)ccc(F)c1Cl,Rh30,cell growth or viability,72 h,0.99
Cc1ccc(C(=O)Nc2ccc(Oc3cc4cnn(C)c4cc3-c3cn[nH]c3)c(F)c2)c(=O)n1-c1ccc(F)cc1,MKN-45,"cell growth or viability, ATP luminescence",,0.028
COc1cc(/C=C/C(=O)CC(=O)/C=C/c2ccc(O)c(OC)c2)ccc1O,CHO-K1,"cell growth or viability, SRB",72 h,38.8
CC(=O)O[C@@]12CO[C@@H]1C[C@H](O)[C@@]1(C)C(=O)[C@H](O)C3=C(C)[C@@H](OC(=O)[C@H](O)[C@@H](NC(=O)OC(C)(C)C)c4ccccc4)C[C@@](O)([C@@H](OC(=O)c4ccccc4)[C@H]21)C3(C)C,MDA-MB-436,"cell growth or viability, ATP luminescence",72 h,0.0037
O=C(/C=C(O)/C=C/c1cccnc1)/C=C/c1c[nH]c2ccccc12,CHO-K1,"cell growth or viability, SRB",72 h,24.3
COc1ccccc1/C=C/CNCC(O)COc1ccncc1 (stereo not drawn),NCI-H1299,"cell growth or viability, CCK-8",72 h,34.1
COc1cc([C@@H]2c3cc4c(cc3[C@@H](O[C@@H]3O[C@@H]5CO[C@@H](C)O[C@H]5[C@H](O)[C@H]3O)[C@H]3COC(=O)[C@H]23)OCO4)cc(OC)c1O,SMMC-7721,"cell growth or viability, MTT",48 h,8.12
O=C(/C=C(O)/C=C/c1cccnc1)/C=C/c1cccnc1,CHO-K1,"cell growth or viability, MTT",72 h,7.2
Cn1nnc2c(Cl)ncn2c1=O,D54,"cell growth or viability, resazurin",7 days,21
COc1ccccc1/C=C/CNCC(O)COc1ccc2c(c1)[nH]c1ccccc12 (stereo not drawn),NCI-H1299,"cell growth or viability, CCK-8",72 h,3.9
O=C(/C=C(O)/C=C/c1ccc[nH]1)/C=C/c1ccc[nH]1,CHO-K1,"cell growth or viability, SRB",72 h,11.7
c1ccc2[nH]c(-c3ccncc3)nc2c1,human Rhabdomyosarcoma cell,"cell growth or viability, MTT",48 h,31.2
CCn1c(-c2nnc(NC(=O)c3cc4c([nH]c5ccccc54)c(-c4ccc(C)cc4)n3)s2)cc2ccccc21,HL-60,"cell growth or viability, MTT",72 h,39.6
